According to ChEMBL document CHEMBL1153417, “5,7,8-Trimethyl-benzopyran and 5,7,8-trimethyl-1,4-benzoxazine aminoamide derivatives as novel antiarrhythmics against ischemia-reperfusion injury” (J Med Chem, 2009):
Calls of active or inactive are those of the source. The calls are words filed in the database; no cut-off is given here.

Assays:
Oryctolagus cuniculus [1] = organism: Oryctolagus cuniculus; experiment: Electrophysiological effect in New Zealand rabbit right ventricular papillary muscle assessed as resting membrane potential at 5 uM at 1 Hz stimulation frequency; type: functional, tissue-based; conditions: Muscle tissue
How it was run: (§1)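 Right ventricular papillary muscle tips were superfused at 37 °C with bicarbonate solution (pH 7.35-7.40, 95% O2/5% CO2). They were paced at 1 Hz (1000 ms cycle length) with 1 ms constant-current pulses through a bipolar platinum electrode. Transmembrane potentials were recorded by conventional microelectrodes, and RP, CT, APA, Vmax, APD50 and APD90 were measured automatically.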

[2] = Electrophysiological effect in New Zealand rabbit right ventricular papillary muscle assessed as action potential amplitude at 5 uM at 1 Hz stimulation frequency; type: functional, Oryctolagus cuniculus, Muscle tissue; how it was run: as §1
[3] = Electrophysiological effect in New Zealand rabbit right ventricular papillary muscle assessed as action potential duration measured at 50% repolarization at 5 uM at 1 Hz stimulation frequency; type: functional, Oryctolagus cuniculus, Muscle tissue; how it was run: as §1
[4] = Electrophysiological effect in New Zealand rabbit right ventricular papillary muscle assessed as action potential duration measured at 90% repolarization at 5 uM at 1 Hz stimulation frequency; type: functional, Oryctolagus cuniculus, Muscle tissue; how it was run: as §1
[5] = Electrophysiological effect in New Zealand rabbit right ventricular papillary muscle assessed as maximal rate of depolarization at 5 uM at 1 Hz stimulation frequency; type: functional, Oryctolagus cuniculus, Muscle tissue; how it was run: as §1
Oryctolagus cuniculus [6] = organism: Oryctolagus cuniculus; experiment: Electrophysiological effect in New Zealand rabbit right ventricular papillary muscle assessed as increase in conduction time at 5 uM at 1 Hz stimulation frequency; type: functional, tissue-based; conditions: Muscle tissue; how it was run: as §1
Heart [7] = experiment: Antioxidant activity in ischemia-reperfusion injury exposed Wistar rat heart assessed as malondialdehyde level per gram of wet tissue at 1 uM by thiobarbituric acid test; type: functional
How it was run: (§2)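 Rat hearts were taken under pentobarbital (30-40 mg per animal) after iv heparin. They were perfused by Langendorff at 90 cm H2O with oxygenated KHB buffer (pH 7.2, 11 mmol l-1 glucose) at 37 °C. After 20 min equilibration came 15 min ischemia (glucose-free KHB with 10 mM Tris-HCl, N2-equilibrated), then 60 min reperfusion. Compound was present for the last 5 min of ischemia and through reperfusion; n = 3-5.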

Heart [8] = experiment: Antiarrhythmic activity in ischemia-reperfusion injury exposed Wistar rat heart assessed as arrhythmia score at 1 uM; type: functional; how it was run: as §2
Heart [9] = experiment: Antiarrhythmic activity in ischemia-reperfusion injury exposed Wistar rat heart assessed as premature ventricular beats at 1 uM relative to untreated control; type: functional; how it was run: as §2
Heart [10] = experiment: Antioxidant activity in ischemia-reperfusion injury exposed Wistar rat heart assessed as reduction of malondialdehyde level at 2 uM by thiobarbituric acid test relative to control; type: functional; set-up: scale not given: the % may be the effect or the level left; how it was run: as §2
Heart [11] = experiment: Antioxidant activity in ischemia-reperfusion injury exposed Wistar rat heart assessed as reduction of malondialdehyde level at 1 uM by thiobarbituric acid test relative to control; type: functional; set-up: scale not given: the % may be the effect or the level left; how it was run: as §2
Heart [12] = experiment: Toxicity in ischemia-reperfusion injury exposed Wistar rat heart assessed as induction of ventricular tachycardia at 1 uM; type: tissue-based; how it was run: as §2
Heart [13] = experiment: Toxicity in ischemia-reperfusion injury exposed Wistar rat heart assessed as induction of ventricular fibrillation at 1 uM; type: tissue-based; how it was run: as §2
Heart [14] = experiment: Antiarrhythmic activity in ischemia-reperfusion injury exposed Wistar rat heart assessed as premature ventricular beats at 30 uM relative to untreated control; type: functional; how it was run: as §2
Heart [15] = experiment: Antiarrhythmic activity in ischemia-reperfusion injury exposed Wistar rat heart assessed as premature ventricular beats at 100 uM relative to untreated control; type: functional; how it was run: as §2
Oryctolagus cuniculus [16] = organism: Oryctolagus cuniculus; experiment: Electrophysiological effect in New Zealand rabbit right ventricular papillary muscle assessed as resting membrane potential at 20 um at 1 Hz stimulation frequency; type: functional, tissue-based; conditions: Muscle tissue; how it was run: as §1
[17] = Electrophysiological effect in New Zealand rabbit right ventricular papillary muscle assessed as action potential amplitude at 20 uM at 1 Hz stimulation frequency; type: functional, Oryctolagus cuniculus, Muscle tissue; how it was run: as §1
[18] = Electrophysiological effect in New Zealand rabbit right ventricular papillary muscle assessed as action potential duration measured at 50% repolarization at 20 uM at 1 Hz stimulation frequency; type: functional, Oryctolagus cuniculus, Muscle tissue; how it was run: as §1
[19] = Electrophysiological effect in New Zealand rabbit right ventricular papillary muscle assessed as action potential duration measured at 90% repolarization at 20 uM at 1 Hz stimulation frequency; type: functional, Oryctolagus cuniculus, Muscle tissue; how it was run: as §1
[20] = Electrophysiological effect in New Zealand rabbit right ventricular papillary muscle assessed as maximal rate of depolarization at 20 uM at 1 Hz stimulation frequency; type: functional, Oryctolagus cuniculus, Muscle tissue; how it was run: as §1

Structure (SMILES) | Activity (Oryctolagus cuniculus [1]) | Activity [2] | Activity [3] | Activity [4] | Activity [5] | Activity (Heart [7]) | Activity (Heart [8]) | Activity (Heart [9]) | further results
CCOC(=O)C1(C)CN(C(=O)CN(CC)CC)c2c(C)c(Cl)c(C)c(C)c2O1 (configuration not stated) | -81.5 mV | 105.1 mV | 107.7 ms | 159.5 ms | 184.7 V/s | – | – | – | Activity (Oryctolagus cuniculus [6]): Active
CCN(CC)CC(=O)Nc1c(C)cccc1C [LIDOCAINE] | – | – | – | – | – | 160 ng/g | 1 | 3.1% | –
CCN(CC)CC(=O)NC1CC(c2ccccc2)Oc2c(C)c(C)c(O)c(C)c21 (configuration not stated) | – | – | – | – | – | 129 ng/g | 3.6 | 4.3% | Activity (Heart [10]): 45%
CCN(CC)CC(=O)N1C[C@H](c2ccccc2)Oc2c(C)c(C)c(Cl)c(C)c21 | – | – | – | – | – | 106 ng/g | 4.3 | 1.5% | Activity (Heart [11]): 50%; Activity (Heart [12]): Toxic; Activity (Heart [13]): Toxic
CCN(CC)CC(=O)NC1CC(C)(C)Oc2c(C)c(C)c(O)c(C)c21 (configuration not stated) | – | – | – | – | – | – | – | – | Activity (Heart [14]): 9%; Activity (Heart [15]): 8%
CC(C)NCC(O)c1ccc(NS(C)(=O)=O)cc1 (configuration not stated) [SOTALOL] | – | – | – | – | – | – | – | – | Activity (Oryctolagus cuniculus [16]): -85.9 mV; Activity [17]: 109.5 mV; Activity [18]: 219.9 ms; Activity [19]: 275 ms; Activity [20]: 202.4 V/s
CCN(CC)CC(=O)N1CC(C)(C)Oc2c(C)c(C)c(Cl)c(C)c21 | -85.3 mV | 116.2 mV | 171.6 ms | 214.4 ms | 188.4 V/s | 143 ng/g | 5.7 | 2.1% | –
Cc1cccc(C)c1OCC(C)N (configuration not stated) [MEXILETINE] | – | – | – | – | – | – | – | – | Activity (Oryctolagus cuniculus [16]): -85.7 mV; Activity [17]: 105.9 mV; Activity [18]: 141 ms; Activity [19]: 180.9 ms; Activity [20]: 190.3 V/s
CCOC(=O)C1(C)CN(C(=O)CN(CC)CC)c2c(C)cc(C)c(C)c2O1 (configuration not stated) | -86.6 mV | 110.9 mV | 161.7 ms | 201.2 ms | 171.9 V/s | 88.6 ng/g | 1 | 3% | Activity (Heart [10]): 61%; Activity (Oryctolagus cuniculus [6]): Active
CCN(CC)CC(=O)N1CC(C)(C)Oc2c(C)c(C)cc(C)c21 | -85.9 mV | 108.4 mV | 147.1 ms | 179.5 ms | 175.4 V/s | 160 ng/g | 5.1 | 1.6% | Activity (Oryctolagus cuniculus [6]): Active
CCN(CC)CC(=O)N1CCOc2c(C)c(C)c(Cl)c(C)c21 | – | – | – | – | – | 163 ng/g | 1 | 3.9% | Activity (Heart [10]): 29%
CCCCCCC1(C)CC(NC(=O)CN(CC)CC)c2c(C)c(O)c(C)c(C)c2O1 (configuration not stated) | – | – | – | – | – | – | – | – | Activity (Heart [14]): 10%; Activity (Heart [15]): 9%
CCN(CC)CC(=O)N1C[C@@H](c2ccccc2)Oc2c(C)c(C)c(Cl)c(C)c21 | – | – | – | – | – | 153 ng/g | 1 | 0.8% | –
CCN(CC)CC(=O)N1CC(c2ccccc2)Oc2c(C)c(C)c(Cl)c(C)c21 (configuration not stated) | – | – | – | – | – | 118 ng/g | 1 | 1% | –
CCN(CC)CC(=O)N1CC(c2ccccc2)Oc2c(C)c(C)c(OC)c(C)c21 (configuration not stated) | – | – | – | – | – | 136 ng/g | 1 | 2.8% | –
CCN(CC)CC(=O)N1CC(c2ccccc2)Oc2c(C)c(C)cc(C)c21 (configuration not stated) | -82.7 mV | 115.1 mV | 175.6 ms | 210.9 ms | 174.5 V/s | 120 ng/g | 1 | 0.5% | Activity (Heart [10]): 48%; Activity (Oryctolagus cuniculus [6]): Active
CCN(CC)CC(=O)N1CCOc2c(C)c(C)cc(C)c21 | -85.8 mV | 111.9 mV | 192.3 ms | 236.8 ms | 200.2 V/s | 152 ng/g | 1.3 | 3.4% | Activity (Heart [10]): 34%
